Measurements from different studies.
Effect on: cell growth or viability

SMILES | cell line | assay | conditions | IC50
COc1cccc2c1C(=O)c1c(O)c3c(c(O)c1C2=O)C[C@@](O)(C(=O)CO)C[C@@H]3O[C@H]1C[C@H](N)[C@H](O)[C@H](C)O1 | DOHH-2 | – | 96 h | 10000 nM
CCNC(=O)Nc1nc2cc(-c3ccc4ncn(Cc5ccccc5)c(=O)c4c3)ccc2s1 | PC-9 | MTT | 72 h | > 20000 nM
Cc1nc(Nc2ncc(C(=O)Nc3c(C)cccc3Cl)s2)cc(N2CC[C@H](O)C2)n1 | Raji | ATP luminescence | 72 h | > 10000 nM
Cc1sc2c(c1C)C(c1ccc(Cl)cc1)=N[C@@H](CC(=O)NCCCCNC(=O)COc1cccc3c1C(=O)N(C1CCC(=O)NC1=O)C3=O)c1nnc(C)n1-2 (stereo partly shown) | AGS | CCK-8 | 72 h | 5120 nM
Nc1ccccc1NC(=O)c1ccc(Cn2cnc3c(Nc4ccc(Cl)cc4)ncnc32)cc1 | Raji | MTT | 72 h | 110 nM
CCCc1cc2cc(-n3nc(C)c4c3CC(C)(C)CC4=O)cc(N3CCC(O)CC3)c2c(=O)[nH]1 | SK-OV-3 | MTS | – | 2980 nM
O=C1CC[C@H](N2C(=O)c3cccc4c(Cc5ccc(CN6CCOCC6)cc5)ccc2c34)C(=O)N1 | NCI-H929 | – | – | 0.06 nM
Cc1cc(C)cc(NC(=O)Nc2nc3cc(-c4ccc5ncn(Cc6ccccc6)c(=O)c5c4)ccc3s2)c1 | PC-9 | MTT | 72 h | > 20000 nM
Nc1ccccc1NC(=O)c1ccc(Cn2cnc3c(Nc4ccc(Br)cc4F)ncnc32)cc1 | Raji | MTT | 72 h | 120 nM
O=C1CCC(N2C(=O)c3cccc4c(Cn5cc(C6CCNCC6)nn5)ccc2c34)C(=O)N1 (stereo not shown) | NCI-H929 | – | – | 6.21 nM
O=C(Nc1ccc(C(F)(F)F)cc1)Nc1nc2cc(-c3ccc4ncn(CCN5CCOCC5)c(=O)c4c3)ccc2s1 | PC-9 | MTT | 72 h | > 20000 nM
O=C1CCC(N2Cc3c(OCc4ccc(CN5CCNCC5)cc4)cccc3C2=O)C(=O)N1 (stereo not shown) | NCI-H929 | – | – | 20.4 nM
O=C(NO)c1ccc(Cn2cnc3c(Nc4cccc([N+](=O)[O-])c4)ncnc32)cc1 | Raji | MTT | 72 h | 300 nM
Cc1ccc(NC(=O)Nc2nc3cc(-c4ccc5ncn(Cc6ccccc6)c(=O)c5c4)ccc3s2)cc1 | PC-9 | MTT | 72 h | > 20000 nM
O=C1C(=Nc2ccc(Cl)cc2Br)c2ccccc2N1Cc1ccc(Br)cc1 | HCT-116 | MTT | 48 h | 600 nM
COc1cccc(NC(=O)Nc2nc3cc(-c4ccc5ncn(CCN6CCOCC6)c(=O)c5c4)ccc3s2)c1 | PC-9 | MTT | 72 h | > 20000 nM
Nc1cccc2c1CN(C1CCC(=O)NC1=O)C2=O (stereo not shown) | NCI-H929 | – | – | > 50 nM
O=C1C(=Nc2ccccc2Br)c2ccccc2N1Cc1ccccc1 | HCT-116 | MTT | 48 h | 1100 nM
COc1ccc(NC(=O)Nc2nc3cc(-c4ccc5ncn(CCN(C)C)c(=O)c5c4)ccc3s2)cc1 | PC-9 | MTT | 72 h | > 20000 nM
CC(C)(O)C(=O)N1CCC(n2cc(Cc3ccc4c5c(cccc35)C(=O)N4C3CCC(=O)NC3=O)cn2)CC1 (stereo not shown) | NCI-H929 | – | – | 0.19 nM
O=C(Nc1nc2cc(-c3ccc4ncn(Cc5ccccc5)c(=O)c4c3)ccc2s1)NC1CCCCC1 | PC-9 | MTT | 72 h | > 20000 nM
O=C(NO)c1ccc(Cn2cnc3c(Nc4ccc(Br)cc4F)ncnc32)cc1 | Raji | MTT | 72 h | 230 nM
